Calls of active or inactive are those of the source. The calls are words filed in the database; no cut-off is given here.
Experiments:
[1] = Antiproliferative activity against human KB-3-1 cells by MTT assay; assay type: functional, cell-based
Procedure, shortened: (§1)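 Cells kept in supplier-recommended media at 37 °C, 10% CO2. Serial dilutions added to a cell suspension (50,000 per mL) and incubated 5 d alongside blank and solvent controls. MTT then added to 0.5 mg mL^-1 final for 2 h, and formazan precipitate collected by centrifugation. Run as two parallel experiments; activity taken as mean relative to controls set at 100%.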

[2] = test system: PtK2; assay: Effect on F-actin cytoskeleton in Potorous tridactylus PtK2 cells at 2 ug/ml for overnight incubation by DAPI staining analysis; assay type: cell-based
Procedure, shortened: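 PtK2 cells grown on glass coverslips and exposed to compound overnight, with methanol-only controls. Fixed in 3.7% formalin for 10 min, permeabilized with 0.1% Triton X-100 for 5 min, then stained with Alexa Fluor 488 phalloidin (1:100) for 1 h. F-actin (green) and DNA (blue) examined by fluorescence microscopy.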

[3] = Cytotoxicity against Potorous tridactylus PtK2 cells by MTT assay; assay type: functional, cell-based; procedure, shortened: as §1
[4] = biological target: Tubulin (Sus scrofa) (UniProt P02554+P02550); assay: Inhibition of porcine tubulin polymerization at 500 ug/ml by fluorescence analysis; assay type: protein assay
Procedure, shortened: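 Porcine tubulin (kit master mix with buffer, glycerol and GTP) mixed with compound at a 5:50 volume ratio. Placed at once in a fluorimeter at 37 °C. Polymerization followed by incorporation of a fluorescent reporter, read at 460 nm (excitation 340 nm) for about 1 h. Methanol and nocodazole served as controls.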

[5] = organism: Homo sapiens; assay: Induction of actin polymerization (unknown origin) at 28 ug/ml after 20 mins by fluorescence analysis
Procedure, shortened: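 Pyrene-labelled muscle actin used, with pyrene fluorescence reporting polymerization state. Baseline read 3 min, then compound or methanol added and read a further 20 min. Polymerization then started with 10X actin polymerization buffer and read for 1 h.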

[6] = test system: PtK2; assay: Effect on microtubular network in Potorous tridactylus PtK2 cells at 4 ug/ml for overnight incubation by DAPI staining analysis; assay type: functional, cell-based
Procedure, shortened: (§2)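 PtK2 cells on glass coverslips incubated overnight with compound or with methanol only. For alpha-tubulin staining, fixed in cold (-20 °C) MeOH/acetone (1:1) for 10 min, then probed with primary antibody. DNA counterstained. Microtubular network, mitotic spindles and chromosome distribution assessed by fluorescence microscopy.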

[7] = test system: L929; assay: Effect on microtubule polymerization in mouse L929 cells at 0.6 ug/ml by impedance profiling; assay type: cell-based
Procedure, shortened: (§3)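 L-929 cell cultures incubated with compound while impedance was recorded over time. The time-dependent impedance curves served as a mode-of-action fingerprint and were compared statistically, by cluster analysis, against curves from a set of reference compounds. Controls received methanol.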

[8] = test system: PtK2; assay: Effect on mitotic spindle in Potorous tridactylus PtK2 cells at 4 ug/ml for overnight incubation by DAPI staining analysis; assay type: functional, cell-based; procedure, shortened: as §2
[9] = test system: L929; assay: Antiproliferative activity against mouse L929 cells by MTT assay; assay type: functional, cell-based; procedure, shortened: as §1
[10] = test system: PtK2; assay: Effect on chromosme distribution in Potorous tridactylus PtK2 cells at 4 ug/ml for overnight incubation by DAPI staining analysis; assay type: functional, cell-based; procedure, shortened: as §2
[11] = test system: L929; assay: Effect on spindle formation in mouse L929 cells at 0.6 ug/ml by impedance profiling; assay type: cell-based; procedure, shortened: as §3

Chain of Tubulin (Sus scrofa) (P02550 whole entry, looked up): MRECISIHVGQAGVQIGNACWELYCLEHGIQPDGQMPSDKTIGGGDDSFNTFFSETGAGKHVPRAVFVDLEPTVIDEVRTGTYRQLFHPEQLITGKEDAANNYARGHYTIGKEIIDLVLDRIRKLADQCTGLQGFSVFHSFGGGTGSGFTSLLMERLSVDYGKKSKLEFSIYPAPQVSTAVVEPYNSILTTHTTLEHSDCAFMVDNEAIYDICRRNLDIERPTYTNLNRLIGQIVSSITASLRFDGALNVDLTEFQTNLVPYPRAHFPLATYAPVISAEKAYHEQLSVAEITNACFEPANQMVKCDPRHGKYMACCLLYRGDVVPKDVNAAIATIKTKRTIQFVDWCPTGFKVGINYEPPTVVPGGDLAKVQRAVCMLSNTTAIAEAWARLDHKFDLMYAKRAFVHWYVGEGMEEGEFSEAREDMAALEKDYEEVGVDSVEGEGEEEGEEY
Chain of Tubulin (Sus scrofa) (P02554 whole entry, looked up): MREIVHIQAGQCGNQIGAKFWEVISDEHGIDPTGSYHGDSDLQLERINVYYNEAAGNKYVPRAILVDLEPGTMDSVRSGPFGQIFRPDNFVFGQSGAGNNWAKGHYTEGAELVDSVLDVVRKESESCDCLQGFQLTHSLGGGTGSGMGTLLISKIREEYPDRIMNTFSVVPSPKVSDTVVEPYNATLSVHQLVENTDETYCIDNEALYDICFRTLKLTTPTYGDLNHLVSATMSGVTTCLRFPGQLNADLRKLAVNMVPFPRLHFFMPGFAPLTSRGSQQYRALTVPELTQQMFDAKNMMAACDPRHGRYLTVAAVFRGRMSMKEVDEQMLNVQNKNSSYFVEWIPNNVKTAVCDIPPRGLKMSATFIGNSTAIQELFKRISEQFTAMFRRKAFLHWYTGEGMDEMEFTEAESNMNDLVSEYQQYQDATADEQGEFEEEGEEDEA

inhibition [4]: Active | Activity [5]: Active
SMILES: C#CC(=O)O[C@H]1C[C@@H]2CC3(C[C@@H]2C1)OCC(C)(C)CO3
IC50 [1]: 21600 nM | Activity [2]: Active | IC50 [3]: 3000 nM | Activity [6]: Active | Activity [7]: Active | Activity [8]: Active | IC50 [9]: 2200 nM | Activity [10]: Active | Activity [11]: Active

Reference: ChEMBL document CHEMBL3286338, “SAR studies on hydropentalene derivatives--Important core units of biologically active tetramic acid macrolactams and ptychanolides” (Bioorg Med Chem, 2014)
